Published values gathered from unrelated publications.
Lines come from different studies, so protocols differ.
Target: Serine/threonine-protein kinase RIO2 (RIOK2, Homo sapiens, UniProt Q9BVS4)

CCc1ccccc1C(=O)Nc1n[nH]c2c(C)c(F)c(C3C(C#N)=C(C)N(C)C(C)=C3C#N)cc12 — remaining binding (cell-free assay; competition with immobilised ligand; 1 µM): 93%
O=C(Nc1c[nH]nc1C(=O)NC1CCNCC1)c1cc(F)cc(F)c1 — remaining binding (binding; competition with immobilised ligand; 1 µM): 100%
C[C@@H](c1ccc(-n2cnc3c(N)ncnc32)cc1)N1CCc2nn(C)c(Cc3ccccc3)c2C1=O — remaining binding (binding; competition with immobilised ligand; 0.1 µM): 97%
COc1ccnn2ncc(-c3ccnc(N(C)C)n3)c12 — remaining binding (binding; 1 µM): 63%
O=C(NCCCN1CCOCC1)c1ccc(Nc2ncc(Cl)c(-c3ccc(Cl)s3)n2)cc1 — remaining binding (binding; competition with immobilised ligand; 1 µM): 59%
CCOC(=O)c1cc2cc(-c3cc(C(=O)NCc4ccc(C(=O)O)cc4)nn3C)ccc2[nH]1 — remaining binding (cell-free assay; competition with immobilised ligand; 0.1 µM): 100%
C=CC(=O)N1CCC(C(=O)NCC(=O)N2CCN(c3nc(-c4cnc(N)nc4C(F)F)nc(N4CCOCC4)n3)CC2)CC1 — remaining binding (binding; competition with immobilised ligand; 1 µM): 83%
CN(C)C(=O)Cn1cc(-c2nc([C@@](C)(c3ccc(-c4cnc(N)nc4)cc3)C3CC3)no2)cn1 — remaining binding (cell-free assay; competition with immobilised ligand; 1 µM): 87%
Nc1ncc2c(n1)-c1c([nH]c3ccc(C#CC4CC4)cc13)CCCC2 — remaining binding (binding; competition with immobilised ligand; 1 µM): 77%
CCS(=O)(=O)c1cc2cc(C[C@](O)(CC(C)(C)c3ccc(F)cc3C(N)=O)C(F)(F)F)[nH]c2cn1 — remaining binding (cell-free assay; competition with immobilised ligand; 1 µM): 100%
CCN1CCN(Cc2ccc(C(=O)Nc3ccc(C)c(Oc4ccc5c(c4)CC(=O)N5)c3)cc2C(F)(F)F)CC1 — remaining binding (binding; competition with immobilised ligand; 1 µM): 100%
c1cnn2ncc(-c3ccnc(N4CCC45COC5)n3)c2c1 — remaining binding (binding; 1 µM): 61%
O=C(c1ccc(Nc2nccc(-c3cc4ccccc4s3)n2)cc1)N1CCC(N2CCCC2)CC1 — remaining binding (binding; competition with immobilised ligand; 1 µM): 46%
CN(c1nccc(-c2cnn3ncccc23)n1)C1CC1 — remaining binding (binding; 1 µM): 99%
Cc1cnc(Nc2ccc(C(=O)N3CCC(N4CCCC4)CC3)cc2)nc1-c1cc2ccccc2s1 — remaining binding (binding; competition with immobilised ligand; 1 µM): 40%
NS(=O)(=O)c1cc(NC(=O)Cc2ccccc2)ccc1Oc1cccc(Cl)c1 — remaining binding (cell-free assay; competition with immobilised ligand; 1 µM): 100%
CN(CCCC(F)(F)F)c1nccc(-c2cnn3ncccc23)n1 — remaining binding (binding; 1 µM): 100%
Cc1nc(N2CC[C@@H](O)C2)ncc1-c1cc(C(F)(F)F)cc2[nH]ncc12 — remaining binding (binding; competition with immobilised ligand; 1 µM): 100%
COc1cnc(Nc2cccc(S(N)(=O)=O)c2)nc1N1CCN(c2ccccc2)CC1 — remaining binding (binding; competition with immobilised ligand; 1 µM): 83%
F[C@@H]1CCN(c2nccc(-c3cnn4ncccc34)n2)C1 — remaining binding (binding; 1 µM): 64%
C[C@@H]1CN(c2ccc3ncc(-c4ccc5[nH]nc(C6CC6)c5c4)n3n2)C[C@H](C)O1 — remaining binding (binding; competition with immobilised ligand; 0.5 µM): 23%
O=C(Nc1ccc(Oc2ccc(F)cc2)cc1)N1CCc2ncccc2[C@H]1c1ccc(F)cc1 — remaining binding (cell-free assay; competition with immobilised ligand; 1 µM): 94%
C[C@@H]1CCN(c2nccc(-c3cnn4ncccc34)n2)C1 — remaining binding (binding; 1 µM): 75%
c1cncc(-c2cccc(Nc3nccc(NC4CCCCC4)n3)c2)c1 — remaining binding (binding; competition with immobilised ligand; 10 µM): 37%
